Data on seven compounds can be found in ChEMBL document CHEMBL4330170, “Acidiphilamides A-E, Modified Peptides as Autophagy Inhibitors from an Acidophilic Actinobacterium, Streptacidiphilus rugosus” (J Nat Prod, 2019).

Assay [1] relates to HeLa. Nature of the assay: Inhibition of autophagic flux in human HeLa cells assessed as increase in LC3-2 level at 100 to 200 uM after 4 to 12 hrs by immunoblot analysis. The class given is functional, cell-based. The method, boiled down:
(§1)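 HeLa cells grown in DMEM with 10% FBS, 2 mM glutamine and penicillin/streptomycin, preincubated overnight, then exposed to compound at the indicated final concentrations for 4, 8 or 12 h. Whole-cell RIPA lysates run on SDS-PAGE, transferred to PVDF, blocked in 5% nonfat milk, probed with anti-LC3, anti-SQSTM1, anti-Ub, anti-α3 or anti-β-actin, HRP secondary, ECL detection.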

Assay [2] relates to HeLa. The assay is described as follows: Inhibition of autophagic flux in human HeLa cells assessed as DQ-BSA quenching at 200 uM after 4 hrs by DAPI staining based fluorescence microscopic method. Format: functional, cell-based. The procedure, abridged:
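HeLa cells on glass coverslips loaded with self-quenching BODIPY–BSA (DQ-BSA, 10 μg/mL) for 1 h, PBS-washed, then exposed to DMSO, EBSS or compound (200 μM) for 4 h. Fixed in 4% paraformaldehyde/PBS 15 min, mounted with DAPI-containing medium. Dequenched DQ-BSA puncta in autolysosomes imaged by fluorescence microscopy.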

The test system of assay [3] is HeLa. Nature of the assay: Inhibition of autophagic flux in human HeLa cells assessed as reduction in autolysosome formation by measuring increase in LC3-2 level at 200 uM after 8 hrs in presence of BafA1 by immunoblot analysis. The class given is functional, cell-based. The method, boiled down:
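HeLa cells grown in normal DMEM to >90% confluence, washed with PBS, then cotreated for 8 h with compound (200 μM) plus bafilomycin A1 (100 nM) in DMEM, or under amino acid depletion in EBSS. Whole-cell RIPA lysates immunoblotted (SDS-PAGE, PVDF, milk block, HRP secondary, ECL); β-actin loading control.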

The subject of assay [4] is HeLa. Nature of the assay: Inhibition of autophagic flux in human HeLa cells assessed as increase in LC3-2 level after 4 to 12 hrs by immunoblot analysis. Format: functional, cell-based. The method, boiled down:
as §1

Assay [5] deals with HeLa. The assay is described as follows: Effect on polyubiquitin conjugate protein expression in human HeLa cells at 100 to 200 uM after 4 to 12 hrs by immunoblot analysis. Format: functional, cell-based. The procedure, abridged:
as §1

Assay [6] deals with HeLa. The assay is described as follows: Inhibition of autophagic flux in human HeLa cells assessed as increase in LC3-2 level at 100 to 200 uM after 4 to 12 hrs by immunoblot analysis.
The subject of assay [7] is HeLa. The assay is described as follows: Effect on proteasome subunit alpha-3 protein expression in human HeLa cells at 100 to 200 uM after 4 to 12 hrs by immunoblot analysis. The class given is functional, cell-based. The method, boiled down:
as §1

Assay [8] concerns HeLa. Nature of the assay: Effect on p62/SQSTM1 protein expression in human HeLa cells at 100 to 200 uM after 4 to 12 hrs by immunoblot analysis. The class given is functional, cell-based. The procedure, abridged: as §1
Assay [9] concerns the target 26S proteasome (Homo sapiens) (UniProt Q99460+P49721+P20618+P28074+P28062+P28065+P28072+O00487+P25786+P25787+P25788+P25789+P28066+P60900+O14818+Q8TAA3+P40306+A5LHX3+P49720+P28070+Q99436+Q16186+P35998+P62191+P43686+P62333+P17980+P62195+Q13200+O43242+O00232+O00231+Q15008+P51665+Q9UNM6+P55036+P48556+P60896). Nature of the assay: Inhibition of human 26S proteasome using suc-LLVY-AMC as substrate up to 40 mins by fluorescence assay. Format: protein-complex assay. The procedure, abridged:
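Purified human 26S proteasomes incubated with compound and fluorogenic substrate suc-LLVY-AMC. Substrate hydrolysis followed as AMC fluorescence (RFU) over time.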

The source made the active and inactive calls. The rule behind the calls is not given here. Non-standard residues stand in square brackets, D forms with d. Residues, ends and D or L forms follow the SMILES beside them. *: point of attachment. Phe(ol) = N[C@H](CO)Cc1ccccc1; Isovaleryl = CC(C)CC(=O)*; Propionyl = CCC(=O)*; Butyryl = CCCC(=O)*

As to `CC[C@H](C)[C@H](NC(=O)[C@H](Cc1ccccc1)NC(=O)CC(C)C)C(=O)N[C@H](CO)Cc1ccccc1` (Isovaleryl-Phe-Ile-[Phe(ol)]), in assay [1], the “LC3-II increase (active/not active)” value is “inactive”.

`CC(C)CC(=O)N[C@@H](Cc1ccccc1)C(=O)N[C@H](C(=O)N[C@H](CO)Cc1ccccc1)C(C)C` (Isovaleryl-Phe-Val-[Phe(ol)]): the inhibition result in assay [2] and in assay [6] was “Active” throughout. Besides, the inhibition entry in assay [3] and in assay [9] was “inactive” in each case. In [4], the inhibition result was “Dose-dependent effect”. Besides, the outcome in assay [5], in assay [7] and in assay [8] was inactive.

As to `CCC(=O)N[C@@H](Cc1ccc(O)cc1)C(=O)N[C@H](C(=O)N[C@H](CO)Cc1ccccc1)[C@@H](C)CC` (Propionyl-Tyr-Ile-[Phe(ol)]), in [1], the “LC3-II increase (active/not active)” value is “inactive”.

As to `CC[C@H](C)[C@H](NC(=O)[C@H](Cc1ccc(O)cc1)NC(=O)CC(C)C)C(=O)N[C@H](CO)CCSC`, the “LC3-II increase (active/not active)” value in [1] is “inactive”.

Take `CC(C)CC(=O)N[C@@H](Cc1ccc(O)cc1)C(=O)N[C@H](C(=O)N[C@H](CO)Cc1ccccc1)C(C)C` (Isovaleryl-Tyr-Val-[Phe(ol)]): the “LC3-II increase (active/not active)” value in assay [1] was “inactive”.

Consider `CCCC(=O)N[C@@H](Cc1ccccc1)C(=O)N[C@H](C(=O)N[C@H](CO)Cc1ccccc1)[C@@H](C)CC` (Butyryl-Phe-Ile-[Phe(ol)]), for which the inhibition entry in assay [2] and in [6] was “Active” throughout. In addition, the inhibition entry in assay [3] and in assay [9] was “inactive” throughout. The inhibition result in assay [4] is “Dose-dependent effect”. The outcome in assay [5], in assay [7] and in [8] was inactive.

As for `CC[C@H](C)[C@H](NC(=O)[C@H](Cc1ccc(O)cc1)NC(=O)CC(C)C)C(=O)N[C@H](CO)Cc1ccccc1` (Isovaleryl-Tyr-Ile-[Phe(ol)]), the “LC3-II increase (active/not active)” value in assay [1] was “inactive”.
